Laboratory results reported in ChEMBL document CHEMBL4043132, “3-O-Substituted-3',4',5'-trimethoxyflavonols: Synthesis and cell-based evaluation as anti-prostate cancer agents” (Bioorg Med Chem, 2017).

Legend:
Assay type in all cases: functional, cell-based
[1] = test system: PC-3; assay: Antiproliferative activity against human PC3 cells after 3 days by WST-1 assay; conditions: PC-3, 72 h
Method in brief: (§1)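 Cells from ATCC; PC-3 and LNCaP grown in RPMI-1640 and DU145 in EMEM, each with 10% FBS and 1% penicillin/streptomycin, 37 °C, 5% CO2. Seeded 3,200 cells/well and exposed for 3 days to at least five doses, with DMSO as vehicle control. WST-1 reagent added for 3 h at 37 °C, absorbance read at 430 nm. IC50 taken from a linear inhibition plot; mean ± SD of three independent experiments.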

[2] = test system: LNCaP; assay: Antiproliferative activity against human LNCAP cells after 3 days by WST-1 assay; conditions: 72 h; method in brief: as §1
[3] = test system: DU-145; assay: Antiproliferative activity against human DU145 cells after 3 days by WST-1 assay; conditions: DU-145, 72 h; method in brief: as §1

Compound	IC50 [1] [µM]	IC50 [2] [µM]	IC50 [3] [µM]
CCCCN(CCCC)CCCCCOc1c(-c2cc(OC)c(OC)c(OC)c2)oc2ccccc2c1=O	6.8	7.8	> 50
CCCOc1c(-c2cc(OC)c(OC)c(OC)c2)oc2ccccc2c1=O	11.8	5.7	2.8
CCC(C)Oc1c(-c2cc(OC)c(OC)c(OC)c2)oc2ccccc2c1=O (stereo unspecified)	38.6	9.3	> 50
CCCN(CCC)CCCCOc1c(-c2cc(OC)c(OC)c(OC)c2)oc2ccccc2c1=O	11.6	16.8	35.8
CCCCCN(CCCCC)CCCCCOc1c(-c2cc(OC)c(OC)c(OC)c2)oc2ccccc2c1=O	9.6	7.9	11.7

The next lines start with the values.

IC50 [1] [µM]	IC50 [2] [µM]	IC50 [3] [µM]	Compound
19.1	24.7	> 50	COc1cc(-c2oc3ccccc3c(=O)c2OC)cc(OC)c1OC
6.6	10	33.4	CCN(CC)CCCCCOc1c(-c2cc(OC)c(OC)c(OC)c2)oc2ccccc2c1=O
13.6	37.6	> 50	CCN(CC)CCCOc1c(-c2cc(OC)c(OC)c(OC)c2)oc2ccccc2c1=O
22.2	15.4	> 50	CCCCCOc1c(-c2cc(OC)c(OC)c(OC)c2)oc2ccccc2c1=O
13.7	13.5	13.3	CCN(CC)CCCCOc1c(-c2cc(OC)c(OC)c(OC)c2)oc2ccccc2c1=O
16.8	17.9	> 50	CCCN(CCC)CCCOc1c(-c2cc(OC)c(OC)c(OC)c2)oc2ccccc2c1=O
> 50	> 50	> 50	CCCCCCCOc1c(-c2cc(OC)c(OC)c(OC)c2)oc2ccccc2c1=O
